Reference: ChEMBL document CHEMBL3526018, “Metabolites of PPI-2458, a selective, irreversible inhibitor of methionine aminopeptidase-2: structure determination and in vivo activity” (Drug Metab Dispos, 2013)
Active and inactive are the calls of the source. The rule behind the calls is not given here.

How the values were obtained:
CYP3A4 (Homo sapiens) [1] = test: Activity of human recombinant CYP3A4 assessed as ((3R,4S,5S,6R)-4-((2R,3R)-3-(((S)-3,3-dimethyloxiran-2-yl)methyl)-2-methyloxiran-2-yl)-5-methoxy-1-oxaspiro[2.5]octan-6-yl ((R)-1-amino-3-methyl-1-oxobutan-2-yl)carbamate) formation per pmol of enzyme
CYP3A5 (Homo sapiens) [2] = test: Ratio of Vmax to Km for human recombinant CYP3A5 assessed as ((3R,4S,5S,6R)-4-((2R,3R)-3-(((R)-3,3-dimethyloxiran-2-yl)methyl)-2-methyloxiran-2-yl)-5-methoxy-1-oxaspiro[2.5]octan-6-yl ((R)-1-amino-3-methyl-1-oxobutan-2-yl)carbamate) formation; conditions: recombinant enzyme
CYP3A5 (Homo sapiens) [3] = test: Ratio of Vmax to Km for human recombinant CYP3A5 assessed as ((3R,4S,5S,6R)-5-methoxy-4-((2R,3R)-2-methyl-3-(3-methylbut-2-en-1-yl)oxiran-2-yl)-1-oxaspiro[2.5]octan-6-yl ((R)-1-amino-3-hydroxy-3-methyl-1-oxobutan-2-yl)carbamate) formation; conditions: recombinant enzyme
Rattus norvegicus [4] = test: Inhibition of MetAP2 level in Sprague-Dawley rat lung assessed as free enzyme level at 3 mg/kg, po by ELISA; format: functional, organism-based; design: dose 3 mg/kg
Method in brief: (§1)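 Male Sprague-Dawley rats (200-225 g, n=3 per group) were dosed once IV at 0.3 mg/kg or PO at 0.3 or 3.0 mg/kg, in 11% HPCD in water. Blood, liver, lung, thymus and pooled non-mesenteric lymph nodes were taken at ~24 h and lysed or homogenized with NP-40. Free MetAP2 was measured by ELISA and expressed as % of vehicle.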

CYP3A4 (Homo sapiens) [5] = test: Activity of human recombinant CYP3A4 assessed as ((3R,4S,5S,6R)-5-methoxy-4-((2R,3R)-2-methyl-3-(3-methylbut-2-en-1-yl)oxiran-2-yl)-1-oxaspiro[2.5]octan-6-yl ((R)-1-amino-3-hydroxy-3-methyl-1-oxobutan-2-yl)carbamate) formation; conditions: recombinant enzyme
CYP3A4 (Homo sapiens) [6] = test: Ratio of Vmax to Km for human recombinant CYP3A4 assessed as ((3R,4S,5S,6R)-4-((2R,3R)-3-(((R)-3,3-dimethyloxiran-2-yl)methyl)-2-methyloxiran-2-yl)-5-methoxy-1-oxaspiro[2.5]octan-6-yl ((R)-1-amino-3-methyl-1-oxobutan-2-yl)carbamate) formation; conditions: recombinant enzyme
Rattus norvegicus [7] = test: Inhibition of MetAP2 level in Sprague-Dawley rat thymus assessed as free enzyme level at 0.3 mg/kg, iv by ELISA; format: functional, organism-based; design: dose 0.3 mg/kg
Method in brief: as §1

CYP3A4 (Homo sapiens) [8] = test: Activity of human recombinant CYP3A4 assessed as ((3R,4S,5S,6R)-4-((2R,3R)-3-(((R)-3,3-dimethyloxiran-2-yl)methyl)-2-methyloxiran-2-yl)-5-methoxy-1-oxaspiro[2.5]octan-6-yl ((R)-1-amino-3-methyl-1-oxobutan-2-yl)carbamate) formation per pmol of enzyme
CYP3A4 (Homo sapiens) [9] = test: Activity of human recombinant CYP3A4 assessed as ((3R,4S,5S,6R)-4-((2R,3R)-3-(((S)-3,3-dimethyloxiran-2-yl)methyl)-2-methyloxiran-2-yl)-5-methoxy-1-oxaspiro[2.5]octan-6-yl ((R)-1-amino-3-methyl-1-oxobutan-2-yl)carbamate) formation; conditions: recombinant enzyme
CYP3A4 (Homo sapiens) [10] = test: Activity of human recombinant CYP3A4 assessed as ((3R,4S,5S,6R)-5-methoxy-4-((2R,3R)-2-methyl-3-(3-methylbut-2-en-1-yl)oxiran-2-yl)-1-oxaspiro[2.5]octan-6-yl ((R)-1-amino-3-hydroxy-3-methyl-1-oxobutan-2-yl)carbamate) formation per pmol of enzyme
Rattus norvegicus [11] = test: Inhibition of MetAP2 level in Sprague-Dawley rat thymus assessed as free enzyme level at 3 mg/kg, po by ELISA; format: functional, organism-based; design: dose 3 mg/kg
Method in brief: as §1

CYP3A4 (Homo sapiens) [12] = test: Ratio of Vmax to Km for human recombinant CYP3A4 assessed as ((3R,4S,5S,6R)-4-((2R,3R)-3-(((S)-3,3-dimethyloxiran-2-yl)methyl)-2-methyloxiran-2-yl)-5-methoxy-1-oxaspiro[2.5]octan-6-yl ((R)-1-amino-3-methyl-1-oxobutan-2-yl)carbamate) formation; conditions: recombinant enzyme
Rattus norvegicus [13] = test: Inhibition of MetAP2 level in Sprague-Dawley rat thymus assessed as free enzyme level at 0.3 mg/kg, po by ELISA; format: functional, organism-based; design: dose 0.3 mg/kg
Method in brief: as §1

Rattus norvegicus [14] = test: Inhibition of MetAP2 level in Sprague-Dawley rat lymph nodes assessed as free enzyme level at 0.3 mg/kg, po by ELISA; format: functional, organism-based; design: dose 0.3 mg/kg
Method in brief: as §1

Cytochrome P450 3A4 = Cytochrome P450 3A4 (Homo sapiens, UniProt P08684); test: Inhibition of CYP3A4 activity in human liver microsomes using nifedipine as a substrate by LC/MS analysis; format: ADME
Cytochrome P450 3A4, sequence (P08684 whole entry): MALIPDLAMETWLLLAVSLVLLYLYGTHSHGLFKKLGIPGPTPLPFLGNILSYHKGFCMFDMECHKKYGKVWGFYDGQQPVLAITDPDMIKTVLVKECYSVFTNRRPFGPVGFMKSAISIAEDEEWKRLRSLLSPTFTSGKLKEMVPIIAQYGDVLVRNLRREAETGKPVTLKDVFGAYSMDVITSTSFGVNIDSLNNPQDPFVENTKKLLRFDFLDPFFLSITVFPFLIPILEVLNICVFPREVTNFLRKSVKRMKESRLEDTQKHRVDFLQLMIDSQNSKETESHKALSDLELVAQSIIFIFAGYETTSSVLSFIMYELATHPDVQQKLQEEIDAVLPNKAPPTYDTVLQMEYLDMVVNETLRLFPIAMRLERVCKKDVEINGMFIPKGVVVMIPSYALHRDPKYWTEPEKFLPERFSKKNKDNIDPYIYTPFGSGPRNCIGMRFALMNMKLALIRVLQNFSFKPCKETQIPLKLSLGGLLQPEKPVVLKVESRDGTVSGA

CYP3A5 (Homo sapiens) [15] = test: Activity of human recombinant CYP3A5 assessed as ((3R,4S,5S,6R)-4-((2R,3R)-3-(((R)-3,3-dimethyloxiran-2-yl)methyl)-2-methyloxiran-2-yl)-5-methoxy-1-oxaspiro[2.5]octan-6-yl ((R)-1-amino-3-methyl-1-oxobutan-2-yl)carbamate) formation per pmol of enzyme
Liver microsome [16] = test: Metabolic stability in human liver microsomes assessed as retention time of ((3R,4S,5S,6R)-4-((2R,3R)-3-(((R)-3,3-dimethyloxiran-2-yl)methyl)-2-methyloxiran-2-yl)-5-methoxy-1-oxaspiro[2.5]octan-6-yl ((R)-1-amino-3-methyl-1-oxobutan-2-yl)carbamate) at 5 mM by LC/MS analysis; format: ADME; conditions: 5000 µM
Liver microsome [17] = test: Metabolic stability in dog liver microsomes assessed as retention time of ((3R,4S,5S,6R)-5-methoxy-4-((2R,3R)-2-methyl-3-(3-methylbut-2-en-1-yl)oxiran-2-yl)-1-oxaspiro[2.5]octan-6-yl ((R)-1-amino-3-hydroxy-3-methyl-1-oxobutan-2-yl)carbamate) at 5 mM by LC/MS analysis; format: ADME, Canis lupus familiaris; conditions: 5000 µM
[18] = Metabolic stability in monkey liver microsomes assessed as retention time of ((3R,4S,5S,6R)-4-((2R,3R)-3-(((S)-3,3-dimethyloxiran-2-yl)methyl)-2-methyloxiran-2-yl)-5-methoxy-1-oxaspiro[2.5]octan-6-yl ((R)-1-amino-3-methyl-1-oxobutan-2-yl)carbamate) at 5 mM by LC/MS analysis; format: ADME, Macaca mulatta; conditions: rhesus monkey, 5000 µM
Method in brief: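 Liver microsomes (pooled male/female) in 100 mM KPO4 pH 7.4 with PPI-2458 (5 mM stock), pre-incubated 5 min at 37°C, then 10 mM NADPH added; 20 min at 37°C with shaking. Time-zero and no-NADPH controls. Quenched with CH3CN; supernatant dried and redissolved in water. Analysed by LC-MS, ESI+ full scan 300–800 amu, C18 column, 10→50% B gradient.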

`CO[C@@H]1[C@H](OC(=O)N[C@@H](C(N)=O)C(C)C)CC[C@]2(CO2)[C@H]1[C@@]1(C)O[C@@H]1CC=C(C)C` [PPI-2458] gave a Vmax (CYP3A4 (Homo sapiens) [1]) of 2.97 pmol/min, a Vmax/Km (CYP3A5 (Homo sapiens) [2]) of 0.17 µL/min and a Vmax/Km (CYP3A5 (Homo sapiens) [3]) of 0.09 µL/min. The inhibition (Rattus norvegicus [4]) was “Active”, the Km (CYP3A4 (Homo sapiens) [5]) was 27 µM and the Vmax/Km (CYP3A4 (Homo sapiens) [6]) was 0.16 µL/min. For the same compound, the inhibition (Rattus norvegicus [7]) was “Active”, the Vmax (CYP3A4 (Homo sapiens) [8]) was 2.7 pmol/min and the Km (CYP3A4 (Homo sapiens) [9]) was 15 µM. The Vmax (CYP3A4 (Homo sapiens) [10]) was 0.51 pmol/min, the inhibition (Rattus norvegicus [11]) was “Active” and the Vmax/Km (CYP3A4 (Homo sapiens) [12]) was 0.19 µL/min. The inhibition (Rattus norvegicus [13]) was “Active”, the inhibition (Rattus norvegicus [14]) was “Active” and the Ki (Cytochrome P450 3A4) was 403 µM. For the same compound, the Vmax (CYP3A5 (Homo sapiens) [15]) was 2.86 pmol/min, the Drug metabolism (Liver microsome [16]) was “metabolite_detected” and the Drug metabolism (Liver microsome [17]) was “metabolite_detected”. For the same compound, the Drug metabolism [18] was “metabolite_detected”.
